Tests used:
[1] = biological target: T1, 5-hydroxytryptamine receptor 2C (Homo sapiens, UniProt P28335); test: Agonist activity at recombinant human 5HT2C-INI receptor expressed in Flp-In-293 cells assessed as calcium flux by FLIPR assay; assay type: functional, cell-based
T1 sequence (P28335 whole entry): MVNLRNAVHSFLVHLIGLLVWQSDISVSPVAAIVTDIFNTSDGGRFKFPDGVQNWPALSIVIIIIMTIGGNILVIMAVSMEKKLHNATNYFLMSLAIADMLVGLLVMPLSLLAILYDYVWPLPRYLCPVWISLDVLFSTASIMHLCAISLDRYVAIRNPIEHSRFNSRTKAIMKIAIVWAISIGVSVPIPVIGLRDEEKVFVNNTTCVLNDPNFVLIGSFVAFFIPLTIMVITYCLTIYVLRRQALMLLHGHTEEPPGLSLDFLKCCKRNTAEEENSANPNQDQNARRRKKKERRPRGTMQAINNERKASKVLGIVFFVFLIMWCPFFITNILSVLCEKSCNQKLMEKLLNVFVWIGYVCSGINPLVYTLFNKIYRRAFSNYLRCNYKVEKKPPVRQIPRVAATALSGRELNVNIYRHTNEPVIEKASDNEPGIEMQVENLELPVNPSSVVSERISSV

[2] = biological target: T2, 5-hydroxytryptamine receptor 2B (Homo sapiens, UniProt P41595)
T2 sequence (P41595 whole entry): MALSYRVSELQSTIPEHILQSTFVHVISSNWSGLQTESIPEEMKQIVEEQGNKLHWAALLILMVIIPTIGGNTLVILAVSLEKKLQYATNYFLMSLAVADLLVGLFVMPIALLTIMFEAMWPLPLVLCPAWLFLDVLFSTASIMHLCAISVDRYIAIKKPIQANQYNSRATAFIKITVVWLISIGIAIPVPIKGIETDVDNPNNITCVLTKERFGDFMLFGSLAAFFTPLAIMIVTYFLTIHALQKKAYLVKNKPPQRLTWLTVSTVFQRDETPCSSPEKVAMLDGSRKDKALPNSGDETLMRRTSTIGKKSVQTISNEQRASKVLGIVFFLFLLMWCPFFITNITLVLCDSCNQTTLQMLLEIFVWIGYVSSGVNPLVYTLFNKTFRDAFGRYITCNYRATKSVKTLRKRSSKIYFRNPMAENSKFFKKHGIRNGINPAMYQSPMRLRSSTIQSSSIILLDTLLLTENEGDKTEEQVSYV

[3] = biological target: T3, 5-hydroxytryptamine receptor 2A (Homo sapiens, UniProt P28223)
T3 sequence (P28223 whole entry): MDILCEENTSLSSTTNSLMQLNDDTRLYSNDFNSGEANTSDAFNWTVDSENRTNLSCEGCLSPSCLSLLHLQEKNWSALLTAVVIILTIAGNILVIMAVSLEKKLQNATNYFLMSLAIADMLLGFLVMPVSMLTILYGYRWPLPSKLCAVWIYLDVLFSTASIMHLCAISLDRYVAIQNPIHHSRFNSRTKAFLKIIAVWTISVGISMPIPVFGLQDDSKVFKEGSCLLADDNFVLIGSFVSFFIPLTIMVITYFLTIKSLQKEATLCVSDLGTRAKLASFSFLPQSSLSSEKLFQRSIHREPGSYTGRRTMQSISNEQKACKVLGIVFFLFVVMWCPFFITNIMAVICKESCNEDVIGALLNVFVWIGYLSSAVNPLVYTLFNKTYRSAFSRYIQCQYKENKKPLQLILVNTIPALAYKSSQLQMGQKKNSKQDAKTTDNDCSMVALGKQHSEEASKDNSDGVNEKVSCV

[4] = biological target: T4, 5-hydroxytryptamine receptor 2C (Homo sapiens) (UniProt P28335); test: Agonist activity at recombinant human 5HT2C-INI receptor expressed in Flp-In-293 cells assessed as calcium flux by FLIPR assay relative to 5-HT; assay type: functional, cell-based
T4 sequence (whole entry): T1 sequence (P28335 whole entry)

[5] = biological target: T2, 5-hydroxytryptamine receptor 2B; test: Agonist activity at recombinant human 5HT2B receptor expressed in Flp-In-293 cells assessed as calcium flux by FLIPR assay relative to 5-HT; assay type: functional, cell-based
[6] = biological target: T3, 5-hydroxytryptamine receptor 2A; test: Agonist activity at human 5HT2A receptor expressed in Flp-In-293 cells assessed as calcium flux by FLIPR assay relative to 5-HT; assay type: functional, cell-based
Homo sapiens = species on record: Homo sapiens; test: Selectivity ratio of EC50 for recombinant human 5HT2B receptor to EC50 for recombinant human 5HT2C-INI receptor
Summary of the method: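 Calcium flux measured by FLIPR in Flp-In-293 cells stably expressing human 5-HT2B or 5-HT2C-INI receptors.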

[7] = biological target: Serotonin 2 receptors; 5-HT2a & 5-HT2c (Homo sapiens) (UniProt P28223+P28335); test: Selectivity ratio of EC50 for recombinant human 5HT2A receptor to EC50 for recombinant human 5HT2C-INI receptor
Sequence of Serotonin 2 receptors; 5-HT2a & 5-HT2c (Homo sapiens) (P28223 whole entry, looked up, one chain of several): as the sequence (P28223 whole entry) above

With `C=CCOc1ccc(F)c(Cl)c1C1CC1CN` (single isomer, unassigned; (+)) [listing 1 of 2 here] as the compound, how does the EC50 ([1]; read-out: pEC50 (converted)) read?
The EC50 was 97.7 nM.

Which EC50 [2] does the source give for `COc1ccc(Cl)c(F)c1C1CC1CN` (single isomer, unassigned; (+)) [listing 1 of 2 here] here?
Its EC50 is 354 nM.

And the EC50 [3]?
The EC50 was 212 nM.

What about the EC50 ([1]; read-out: EC50) of the same compound?
The EC50 was 13 nM.

Which EC50 [2] does the source give for `C=CCOc1cc(F)c(Cl)cc1C1CC1CN` (single isomer, unassigned; (+)) [listing 1 of 2 here] here?
Its EC50 is 1000 nM.

With `COc1cc(F)c(Cl)cc1C1CC1CN` (single isomer, unassigned; (+)) [listing 1 of 2 here] as the compound, how does the EC50 [2] read?
The EC50 was 25 nM.

And the EC50 [3]?
The EC50 was 81 nM.

What about the EC50 ([1]; read-out: EC50) of the same compound?
Its EC50 is 7.6 nM.

And the EC50 ([1]; read-out: pEC50 (converted))?
Its EC50 is 7.76 nM.

How did the EC50 [2] turn out when `COc1ccc(F)c(F)c1C1CC1CN` (single isomer, unassigned; (+)) [listing 1 of 2 here] was run?
Its EC50 is 209 nM.

And the EC50 [3]?
Its EC50 is 437 nM.

And the EC50 ([1]; read-out: EC50)?
Its EC50 is 9.5 nM.

`C=CCOc1cc(Cl)c(Cl)cc1C1CC1CN` (single isomer, unassigned; (+)) was tested. Which Emax [4] did it give?
The Emax was 88%.

Which results are given for `C=CCOc1cc(F)c(Cl)cc1C1CC1CN` (single isomer, unassigned; (+)) [listing 2 of 2 here]?
Emax [4]: 87%; Emax [5]: 34%

How did the Emax [4] turn out when `C=CCOc1ccc(Cl)c(Cl)c1C1CC1CN` (single isomer, unassigned; (+)) was run?
The Emax was 70%.

`C=CCOc1ccc(Cl)c(F)c1C1CC1CN` (single isomer, unassigned; (+)) was tested. Which Emax [4] did it give?
Its Emax is 90%.

With `C=CCOc1ccc(F)c(Cl)c1C1CC1CN` (single isomer, unassigned; (+)) [listing 2 of 2 here] as the compound, how does the Emax [4] read?
The Emax was 92%.

What does the source list for `C=CCOc1ccc(F)c(F)c1C1CC1CN` (single isomer, unassigned; (+))?
Emax [4]: 100%; Emax [5]: 35%

How did the Emax [6] turn out when `COc1cc(Cl)c(Cl)cc1C1CC1CN` (single isomer, unassigned; (+)) was run?
The Emax was 85%.

And the Emax [4]?
The Emax was 95%.

With `COc1cc(F)c(Cl)cc1C1CC1CN` (single isomer, unassigned; (+)) [listing 2 of 2 here] as the compound, how does the Emax [6] read?
The Emax was 93%.

And the Emax [4]?
The Emax was 97%.

What about the Emax [5] of the same compound?
Its Emax is 59%.

With `COc1cc(F)c(F)cc1C1CC1CN` (single isomer, unassigned; (+)) as the compound, how does the Emax [4] read?
The Emax was 108%.

What about the Emax [5] of the same compound?
Its Emax is 69%.

Which results are given for `COc1ccc(Cl)c(F)c1C1CC1CN` (single isomer, unassigned; (+)) [listing 2 of 2 here]?
Emax [6]: 85%; Emax [4]: 92%; Emax [5]: 52%

How did the Emax [6] turn out when `COc1ccc(F)c(F)c1C1CC1CN` (single isomer, unassigned; (+)) [listing 2 of 2 here] was run?
The Emax was 79%.

And the Emax [4]?
Its Emax is 108%.

What about the Emax [5] of the same compound?
The Emax was 64%.

For `NCC1CC1c1c(OCCF)ccc(Cl)c1Cl` (single isomer, unassigned; (+)), which Emax [4] is on record?
Its Emax is 90%.

How did the Emax [4] turn out when `NCC1CC1c1c(OCCF)ccc(F)c1Cl` (single isomer, unassigned; (+)) was run?
The Emax was 86%.

`NCC1CC1c1c(OCCF)ccc(F)c1F` (single isomer, unassigned; (+)) was tested. Which Emax [4] did it give?
The Emax was 96%.

How did the Emax [4] turn out when `NCC1CC1c1cc(Cl)c(Cl)cc1OCCF` (single isomer, unassigned; (+)) was run?
Its Emax is 87%.

How did the Emax [4] turn out when `NCC1CC1c1cc(Cl)c(F)cc1OCCF` (single isomer, unassigned; (+)) was run?
Its Emax is 87%.

And the Emax [5]?
Its Emax is 39%.

`NCC1CC1c1cc(F)c(F)cc1OCCF` (single isomer, unassigned; (+)) was tested. Which Emax [4] did it give?
The Emax was 95%.

For `C=CCOc1ccc(F)c(Cl)c1C1CC1CN` (single isomer, unassigned; (-)) [listing 1 of 2 here], which EC50 ([1]; read-out: EC50) is on record?
Its EC50 is 104 nM.

With `COc1cc(F)c(F)cc1C1CC1CN` (single isomer, unassigned; (-)) [listing 1 of 2 here] as the compound, how does the EC50 [3] read?
Its EC50 is 511 nM.

`C=CCOc1cc(F)c(Cl)cc1C1CC1CN` (single isomer, unassigned; (-)) was tested. Which Emax [4] did it give?
The Emax was 77%.

What about the Emax [5] of the same compound?
Its Emax is 22%.

With `C=CCOc1ccc(F)c(Cl)c1C1CC1CN` (single isomer, unassigned; (-)) [listing 2 of 2 here] as the compound, how does the Emax [4] read?
Its Emax is 89%.

With `C=CCOc1ccc(F)c(F)c1C1CC1CN` (single isomer, unassigned; (-)) as the compound, how does the Emax [4] read?
Its Emax is 89%.

What about the Emax [5] of the same compound?
Its Emax is 26%.

What does the source list for `COc1cc(F)c(F)cc1C1CC1CN` (single isomer, unassigned; (-)) [listing 2 of 2 here]?
Emax [4]: 104%; Emax [5]: 59%

For `COc1ccc(Cl)c(Cl)c1C1CC1CN` (single isomer, unassigned; (-)), which Ratio EC50 (Homo sapiens) is on record?
Its Ratio EC50 is 31.

And the Emax [6]?
Its Emax is 88%.

What about the Emax [4] of the same compound?
The Emax was 104%.

And the Ratio EC50 [7]?
The Ratio EC50 was 40.

And the Emax [5]?
The Emax was 53%.

With `COc1ccc(Cl)c(F)c1C1CC1CN` (single isomer, unassigned; (-)) as the compound, how does the Emax [6] read?
The Emax was 86%.

What about the Emax [4] of the same compound?
Its Emax is 93%.

What about the Emax [5] of the same compound?
The Emax was 64%.

What does the source list for `COc1ccc(F)c(Cl)c1C1CC1CN` (single isomer, unassigned; (-))?
Emax [6]: 72%; Emax [4]: 96%

`NCC1CC1c1c(OCCF)ccc(Cl)c1Cl` (single isomer, unassigned; (-)) was tested. Which Emax [4] did it give?
Its Emax is 85%.

With `NCC1CC1c1c(OCCF)ccc(Cl)c1F` (single isomer, unassigned; (-)) as the compound, how does the Emax [4] read?
Its Emax is 80%.

For `NCC1CC1c1c(OCCF)ccc(F)c1F` (single isomer, unassigned; (-)), which Emax [4] is on record?
The Emax was 78%.

Which Emax [4] does the source give for `NCC1CC1c1cc(Cl)c(Cl)cc1OCCF` (single isomer, unassigned; (-)) here?
Its Emax is 75%.

`NCC1CC1c1cc(F)c(F)cc1OCCF` (single isomer, unassigned; (-)) was tested. Which Emax [4] did it give?
The Emax was 73%.

What does the source list for `COc1ccc(Cl)c(Cl)c1C1CC1CN` (stereo in doubt; (+)-20f)?
Emax [6]: 78%; Emax [4]: 98%; Emax [5]: 26%

How did the Emax [6] turn out when `COc1ccc(F)c(Cl)c1C1CC1CN` (stereo in doubt; (+)-20g) was run?
Its Emax is 77%.

What about the Emax [4] of the same compound?
Its Emax is 89%.

`NCC1CC1c1c(OCCF)ccc(Cl)c1F` (stereo in doubt; (+)-21d) was tested. Which Emax [4] did it give?
The Emax was 86%.

What does the source list for `COc1ccc(F)c(F)c1C1CC1CN` (stereo in doubt; (-)-20b)?
Emax [6]: 72%; Emax [4]: 108%; Emax [5]: 62%

`COc1cc(F)c(Cl)cc1C1CC1CN` (stereo in doubt; (-)-20c) [listing 1 of 2 here] was tested. Which EC50 [2] did it give?
Its EC50 is 329 nM.

And the EC50 [3]?
Its EC50 is 235 nM.

What about the EC50 ([1]; read-out: EC50) of the same compound?
The EC50 was 16 nM.

What does the source list for `COc1cc(F)c(Cl)cc1C1CC1CN` (stereo in doubt; (-)-20c) [listing 2 of 2 here]?
Emax [6]: 88%; Emax [4]: 98%; Emax [5]: 44%

For `COc1cc(Cl)c(Cl)cc1C1CC1CN` (stereo in doubt; (-)-20e), which Emax [6] is on record?
The Emax was 75%.

What about the Emax [4] of the same compound?
Its Emax is 89%.

`NCC1CC1c1cc(Cl)c(F)cc1OCCF` (stereo in doubt; (-)-21c) was tested. Which Emax [4] did it give?
Its Emax is 70%.

What about the Emax [5] of the same compound?
Its Emax is 26%.

`NCC1CC1c1c(OCCF)ccc(F)c1Cl` (stereo in doubt; (-)-21g) was tested. Which Emax [4] did it give?
Its Emax is 80%.

How did the Emax [4] turn out when `C=CCOc1ccc(Cl)c(F)c1C1CC1CN` (stereo in doubt; (-)-22d) was run?
The Emax was 87%.

For `C=CCOc1cc(Cl)c(Cl)cc1C1CC1CN` (stereo in doubt; (-)-22e), which Emax [4] is on record?
The Emax was 84%.

Which Emax [4] does the source give for `C=CCOc1ccc(Cl)c(Cl)c1C1CC1CN` (stereo in doubt; (-)-22f) here?
The Emax was 93%.

Reference: ChEMBL document CHEMBL3769385 (J Med Chem, 2016)
